Experimental data reported in ChEMBL document CHEMBL4373700, “Synthesis and Structure-Activity Relationship Correlations of Gnidimacrin Derivatives as Potent HIV-1 Inhibitors and HIV Latency Reversing Agents” (J Med Chem, 2019).

Assays:
[1] = test system: MT4; test: Cytotoxicity against human MT4 cells measured after 3 days by CytoTox-Glo assay; type: cell-based; settings: mt4, 72 h
In short: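 MT4 cells cultured with a range of compound concentrations for 3 days. Viability by CytoTox-Glo, run per the manufacturer's protocol. CC50 is the concentration causing a 50% drop in viability.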

[2] = Agonist activity at Protein kinase C in human MT4 cells infected with HIV-1 NL4-3 assessed as inhibition of viral replication measured on day 3 post-infection by Nano-Glo luciferase assay
[3] = molecular target: Protein kinase C (PKC); test: Agonist activity at Protein kinase C in human U1 cells infected with HIV-1 NL4-3 assessed as induction of HIV-1 p24 production after 72 hrs by ELISA; type: cell-based
In short: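 Latency model: U1 cells (2 × 10^5 cells/mL) incubated with a range of compound concentrations at 37 °C for 72 h. p24 in the supernatant measured by ELISA. EC50 is the concentration giving 50% of maximal p24 induction, from nonlinear regression.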

[4] = Half-life in Sprague-Dawley rat plasma at 0.05 mM measured up to 24 hrs by LCMS analysis; type: ADME, cell-free; settings: 50 µM
In short: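 Sprague Dawley rat plasma (sodium heparin) prewarmed 10 min at 37 °C. Compound added from 5 mM DMSO stock to a final 0.05 mM. Samples taken at 0, 0.5, 1, 2, 4, 6, 10 and 24 h, deproteinized with 2 volumes MeOH, centrifuged and filtered. Analysis by LCMS (C18, isocratic, ESI). Mean of three independent experiments.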

Row | SMILES | CC50 [1] [nM] | IC50 [2] [nM] | EC50 [3] [nM] | t1/2 [4] [h]
1 | C=C(C)[C@]12C[C@@H](COC(=O)c3ccccc3)[C@@]34OC5(O[C@@H]1[C@@H]3[C@@H]1O[C@]1(COC(=O)[C@@]13CC[C@@](C)(C(=O)O1)C3(C)C)[C@@H](O)[C@@]1(O)[C@H]4[C@H]([C@H](C)[C@@H]1OC(=O)c1ccccc1)[C@H](C)CCCCCC[C@H]5O)O2 | > 1 | > 1 |  | 
2 | C=C(C)[C@]12C[C@@H](COC(=O)c3ccccc3)[C@@]34OC5(O[C@@H]1[C@@H]3[C@@H]1O[C@]1(CO)[C@@H](O)[C@@]1(O)[C@H]4[C@H]([C@H](C)[C@@H]1OC(=O)c1ccccc1)[C@H](C)CCCCCC[C@H]5OC(=O)c1ccc(OC)cc1)O2 | > 1 | > 1 |  | 
3 | C=C(C)[C@]12C[C@@H](COC(=O)c3ccccc3)[C@@]34OC5(O[C@@H]1[C@@H]3[C@@H]1O[C@]1(COC(=O)C(C)(C)CC(=O)O)[C@@H](O)[C@@]1(O)[C@H]4[C@H]([C@H](C)[C@@H]1OC(=O)c1ccccc1)[C@H](C)CCCCCC[C@H]5O)O2 | > 1 | > 1 |  | 
4 | C=C(C)[C@]12C[C@@H](COC(=O)c3ccccc3)[C@@]34OC5(O[C@@H]1[C@@H]3[C@@H]1O[C@]1(CO)[C@@H](O)[C@@]1(O)[C@H]4[C@H]([C@H](C)[C@@H]1O)[C@H](C)CCCCCC[C@H]5O)O2 | > 1 | > 1 |  | 
5 | C=C(C)[C@]12C[C@@H](COC(=O)c3ccccc3)[C@@]34OC5(O[C@@H]1[C@@H]3[C@@H]1O[C@]1(CO)[C@@H](O)[C@@]1(O)[C@H]4[C@H]([C@H](C)[C@@H]1OC(=O)c1ccccc1)[C@H](C)CCCCCC[C@H]5OC(=O)c1ccc3ccccc3c1)O2 | > 1 | > 1 |  | 
6 | C=C(C)[C@]12C[C@@H](COC(=O)c3ccccc3)[C@@]34OC5(O[C@@H]1[C@@H]3[C@@H]1O[C@]1(CO)C(=O)[C@@]1(O)[C@H]4[C@H]([C@H](C)[C@@H]1OC(=O)c1ccccc1)[C@H](C)CCCCCC[C@H]5O)O2 | > 1 | > 1 | > 3.9 | 
7 | C=C(C)[C@]12C[C@@H](COC(=O)c3ccccc3)[C@@]34OC5(O[C@@H]1[C@@H]3[C@@H]1O[C@]1(CO)[C@@H](O)[C@@]1(O)[C@H]4[C@H]([C@H](C)[C@@H]1OC(=O)c1ccccc1)[C@H](C)CCCCCC[C@H]5OC(=O)c1ccc([N+](=O)[O-])cc1)O2 | > 1 | > 1 |  | 
8 | C=C(C)[C@]12C[C@@H](COC(=O)c3ccccc3)[C@@]34OC5(O[C@@H]1[C@@H]3[C@@H]1O[C@]1(COC(=O)c1ccccc1)[C@@H](O)[C@@]1(O)[C@H]4[C@H]([C@H](C)[C@@H]1OC(=O)c1ccccc1)[C@H](C)CCCCCC[C@H]5OC(=O)c1ccccc1)O2 | > 1 | > 1 |  | 
9 | C=C(C)[C@]12C[C@@H](COC(=O)c3ccccc3)[C@@]34OC5(O[C@@H]1[C@@H]3[C@@H]1O[C@]1(CO)[C@@H](OC(=O)c1ccccc1)[C@@]1(O)[C@H]4[C@H]([C@H](C)[C@@H]1OC(=O)c1ccccc1)[C@H](C)CCCCCC[C@H]5O)O2 | > 1 | > 1 |  | 
10 | C=C(C)[C@]12C[C@@H](COC(=O)c3ccccc3)[C@@]34OC5(O[C@@H]1[C@@H]3[C@@H]1O[C@]1(CO)[C@@H](O)[C@@]1(O)[C@H]4[C@H]([C@H](C)[C@@H]1OC(=O)c1ccccc1)[C@H](C)CCCCCC[C@H]5OC(=O)c1ccccc1)O2 | > 1 | > 1 |  | 
11 | C=C(C)[C@]12C[C@@H](COC(=O)c3ccccc3)[C@@]34OC5(O[C@@H]1[C@@H]3[C@@H]1O[C@]1(CO)[C@@H](O)[C@@]1(O)[C@H]4[C@H]([C@H](C)[C@@H]1OC(=O)/C=C/c1ccccc1)[C@H](C)CCCCCC[C@H]5O)O2 | > 1 | > 1 |  | 
12 | C=C(C)[C@]12C[C@@H](COC(=O)c3ccccc3)[C@@]34OC5(O[C@@H]1[C@@H]3[C@@H]1O[C@]1(COC(=O)CCC(=O)O)[C@@H](O)[C@@]1(O)[C@H]4[C@H]([C@H](C)[C@@H]1OC(=O)c1ccccc1)[C@H](C)CCCCCC[C@H]5O)O2 | > 1 | > 1 |  | 
13 | C=C(C)[C@]12C[C@@H](CO)[C@@]34OC5(O[C@@H]1[C@@H]3[C@@H]1O[C@]1(CO)[C@@H](O)[C@@]1(O)[C@H]4[C@H]([C@H](C)[C@@H]1O)[C@H](C)CCCCCC[C@H]5O)O2 | > 1 | > 1 |  | 
14 | C=C(C)[C@]12C[C@@H](COC(=O)c3ccccc3)[C@@]34OC5(O[C@@H]1[C@@H]3[C@@H]1O[C@]1(CO)[C@@H](O)[C@@]1(O)[C@H]4[C@H]([C@H](C)[C@@H]1OC(=O)c1ccc3ccccc3c1)[C@H](C)CCCCCC[C@H]5O)O2 | > 1 | 0.15 |  | 26.17
15 | C=C(C)[C@]12C[C@@H](COC(=O)c3ccccc3)[C@@]34OC5(O[C@@H]1[C@@H]3[C@@H]1O[C@]1(COC(=O)CC(C)(C)C(=O)O)[C@@H](O)[C@@]1(O)[C@H]4[C@H]([C@H](C)[C@@H]1OC(=O)c1ccccc1)[C@H](C)CCCCCC[C@H]5O)O2 | > 1 | > 1 |  | 
16 | CC(C)[C@]12C[C@@H](COC(=O)c3ccccc3)[C@@]34OC5(O[C@@H]1[C@@H]3[C@@H]1O[C@]1(CO)[C@@H](O)[C@@]1(O)[C@H]4[C@H]([C@H](C)[C@@H]1OC(=O)c1ccccc1)[C@H](C)CCCCCC[C@H]5O)O2 | > 1 | 0.18 |  | 
17 | C=C(C)[C@]12C[C@@H](COC(=O)c3ccccc3)[C@@]34OC5(O[C@@H]1[C@@H]3[C@@H]1O[C@]1(CO)[C@@H](O)[C@@]1(O)[C@H]4[C@H]([C@H](C)[C@@H]1OC(=O)c1ccccc1)[C@H](C)CCCCCC[C@H]5OC(=O)/C(C)=C/C)O2 | > 1 | > 1 |  | 
18 | C=C(C)[C@]12C[C@@H](COC(=O)c3ccccc3)[C@@]34OC5(O[C@@H]1[C@@H]3[C@@H]1O[C@]1(COC(=O)C1(C)COC(C)(C)OC1)[C@@H](O)[C@@]1(O)[C@H]4[C@H]([C@H](C)[C@@H]1OC(=O)c1ccccc1)[C@H](C)CCCCCC[C@H]5O)O2 | > 1 | > 1 |  | 
19 | C=C(C)[C@]12C[C@@H](COC(=O)c3ccccc3)[C@@]34OC5(O[C@@H]1[C@@H]3[C@@H]1O[C@]1(COC(C)=O)[C@@H](O)[C@@]1(O)[C@H]4[C@H]([C@H](C)[C@@H]1OC(=O)c1ccccc1)[C@H](C)CCCCCC[C@H]5O)O2 | > 1 | > 1 |  | 
20 | C=C(C)[C@]12C[C@@H](COC(=O)c3ccccc3)[C@@]34OC5(O[C@@H]1[C@@H]3[C@@H]1O[C@]1(CO)[C@@H](O)[C@@]1(O)[C@H]4[C@H]([C@H](C)[C@@H]1OC(=O)c1ccc([N+](=O)[O-])cc1)[C@H](C)CCCCCC[C@H]5O)O2 | > 1 | 0.22 |  | 
21 | C=C(C)[C@]12C[C@@H](COC(=O)c3ccccc3)[C@@]34OC5(O[C@@H]1[C@@H]3[C@@H]1O[C@]1(CO)[C@@H](OC(C)=O)[C@@]1(O)[C@H]4[C@H]([C@H](C)[C@@H]1OC(=O)c1ccccc1)[C@H](C)CCCCCC[C@H]5O)O2 | > 1 | > 1 |  | 
22 | C=C(C)[C@]12C[C@@H](COC(=O)c3ccccc3)[C@@]34OC5(O[C@@H]1[C@@H]3[C@@H]1O[C@]1(CO)[C@@H](O)[C@@]1(O)[C@H]4[C@H]([C@H](C)[C@@H]1OC(=O)c1ccccc1)[C@H](C)CCCCCC[C@H]5OC(=O)/C=C/c1ccccc1)O2 | > 1 | > 1 |  | 
23 | C=C(C)[C@]12C[C@@H](COC(=O)c3ccccc3)[C@@]34OC5(O[C@@H]1[C@@H]3[C@@H]1O[C@]1(CO)[C@@H](O)[C@@]1(O)[C@H]4[C@H]([C@H](C)[C@@H]1OC(=O)c1ccc(OC)cc1)[C@H](C)CCCCCC[C@H]5O)O2 | > 1 | 0.17 |  | 
24 | C=C(C)[C@]12C[C@@H](COC(=O)c3ccccc3)[C@@]34OC5(O[C@@H]1[C@@H]3[C@@H]1O[C@]1(CO)[C@@H](O)[C@@]1(O)[C@H]4[C@H]([C@H](C)[C@@H]1OC(=O)c1ccccc1)[C@H](C)CCCCCC[C@H]5OC(C)=O)O2 | > 1 | 0.09 |  | 
25 | C=C(C)[C@]12C[C@@H](COC(=O)c3ccccc3)[C@@]34OC5(O[C@@H]1[C@@H]3[C@@H]1O[C@]1(COC(=O)/C=C/c1ccc(OC)cc1)[C@@H](O)[C@@]1(O)[C@H]4[C@H]([C@H](C)[C@@H]1OC(=O)c1ccccc1)[C@H](C)CCCCCC[C@H]5O)O2 | > 1 | > 1 |  | 
26 | C=C(C)[C@]12C[C@@H](COC(=O)c3ccccc3)[C@@]34OC5(O[C@@H]1[C@@H]3[C@@H]1O[C@]1(COC(=O)c1ccccc1)[C@@H](O)[C@@]1(O)[C@H]4[C@H]([C@H](C)[C@@H]1OC(=O)c1ccccc1)[C@H](C)CCCCCC[C@H]5O)O2 | > 1 | > 1 |  | 
27 | C=C(C)[C@]12C[C@@H](COC(=O)c3ccccc3)[C@@]34OC5(O[C@@H]1[C@@H]3[C@@H]1O[C@]1(COC(C)=O)[C@@H](OC(C)=O)[C@@]1(O)[C@H]4[C@H]([C@H](C)[C@@H]1OC(=O)c1ccccc1)[C@H](C)CCCCCC[C@H]5OC(C)=O)O2 | > 1 | > 1 |  | 
